EphB4 antag: blocks human EphB4 binding to ephrin-B2; P54760; EphB4 LBD / TNYL-RAW-Alexa532 peptide, fluorescence polarization; inhibition, % at 7 µM; hit rate 0.15% among 97,000;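 active = inhibition above the screen-wide mean inhibition plus 3 SD, cut at about 15% in these data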;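 also: 0% = DMSO wells and 100% = excess unlabeled TNYL-RAW peptide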
Target sequence (P54760 whole entry, looked up, the tested form may be a part): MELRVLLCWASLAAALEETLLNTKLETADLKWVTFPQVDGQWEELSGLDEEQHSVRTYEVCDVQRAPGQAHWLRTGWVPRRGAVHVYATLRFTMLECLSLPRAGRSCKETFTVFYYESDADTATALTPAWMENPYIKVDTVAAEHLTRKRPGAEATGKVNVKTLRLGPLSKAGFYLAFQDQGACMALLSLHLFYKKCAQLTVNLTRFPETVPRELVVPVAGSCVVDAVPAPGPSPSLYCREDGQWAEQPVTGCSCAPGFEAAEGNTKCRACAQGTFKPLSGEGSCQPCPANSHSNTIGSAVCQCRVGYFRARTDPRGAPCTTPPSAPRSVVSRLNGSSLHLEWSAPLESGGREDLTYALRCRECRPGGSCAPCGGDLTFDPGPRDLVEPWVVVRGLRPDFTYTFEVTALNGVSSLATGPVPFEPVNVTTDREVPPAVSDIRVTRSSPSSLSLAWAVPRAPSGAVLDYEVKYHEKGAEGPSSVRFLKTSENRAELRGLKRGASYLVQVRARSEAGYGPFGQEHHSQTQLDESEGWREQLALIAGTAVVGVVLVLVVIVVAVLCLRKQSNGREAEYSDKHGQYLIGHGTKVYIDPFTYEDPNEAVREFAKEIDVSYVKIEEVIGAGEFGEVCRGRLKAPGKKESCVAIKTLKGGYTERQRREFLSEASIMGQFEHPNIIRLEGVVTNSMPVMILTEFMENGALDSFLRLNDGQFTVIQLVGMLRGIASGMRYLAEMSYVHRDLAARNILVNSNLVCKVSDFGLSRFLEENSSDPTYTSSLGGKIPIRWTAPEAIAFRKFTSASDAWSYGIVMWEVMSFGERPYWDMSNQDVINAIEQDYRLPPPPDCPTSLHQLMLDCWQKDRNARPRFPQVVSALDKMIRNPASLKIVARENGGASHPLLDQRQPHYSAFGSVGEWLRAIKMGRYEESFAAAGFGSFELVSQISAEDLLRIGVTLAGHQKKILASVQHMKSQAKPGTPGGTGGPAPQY
Cav3 T inh: human Cav3.2 channel inhibition, primary screen; Cav3.2-expressing cells, Fluo-4 calcium fluorescence FDSS; stronger effect = lower value; hit rate 4% among 100,000; O95180; AID 449739; B-score at 10 µM;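 active = single-dose well whose peak fluorescence ratio is a statistical outlier from its plate by either plate-standardised score or position-corrected B-score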
DAT uptake mod: changed human dopamine transporter uptake under cocaine IC80. Q01959. LLC-PK1 hDAT cells, [14C]-dopamine uptake with cocaine IC80; actives deviate in either direction. B-score at 10 µM. hit rate 1.3% among 110,000;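 active = Z score or B-score, a plate-position-corrected score, falls beyond the plate's 99.7% confidence bounds, in either direction; inactive = both scores lie inside the 99.7% bounds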;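 also: scored against the spread of the other compound wells on the same plate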
HIV Rev-RRE inh: inhibitors of HIV-1 Rev-RRE RNA interaction; inhibition, % at 8 µM; Rev peptide-RRE RNA binding, FRET; hit rate 0.79% among 97,000; P05866;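 active = inhibition above the screen-wide mean plus 3 SD, cut at about 35% in these data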;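 also: 0% = median DMSO wells and 100% = median Neomycin B control wells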
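Test system: labelled RRE RNA duplex and labelled Rev peptide. Times: 5 min compound–RNA preincubation, then 15 min with peptide, 25 °C. Doses: single-dose 8 µM. Measured by: FRET, excitation 480 nm, emission 540 nm donor and 671 nm acceptor. Measure: % inhibition of FRET ratio versus controls.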
* = called active by the depositor; . = not tested or not shown; [ ] = dose if it differs, or a comment. A selection: hits, their analogues and other compounds. The true share with any hit is near 5.4%.

SMILES | EphB4 antag | Cav3 T inh | DAT uptake mod | HIV Rev-RRE inh
O=C(Cn1ncc2c1-c1ccccc1OC2)Nc1ccc(Cl)cn1 | -0.2 | -0.903 | 0.0856 | 9.2
NS(=O)(=O)c1ccc(S(=O)(=O)N2CCCC2)cc1 | 9.7 | -0.456 | -0.244 | 7.2
COc1ccc(CC(=O)Nc2cccc(-c3nnc(-c4ccccc4)o3)c2)cc1OC | 2.6 | 0.539 | 2.73* | 1.1
CO/N=C/NC(=O)c1c(OC)ccnc1Oc1cccc(C(F)(F)F)c1 | 6.3 | 2.03 | 0.0392 | 9.3
COc1cccc(-c2nc(CS(=O)(=O)c3ccccc3)no2)c1 | -2.0 | . | -0.279 | 1.0
Cc1ccc(S(=O)(=O)/N=C(/Nc2c(C)n(C)n(-c3ccccc3)c2=O)c2ccc(Cl)cc2)cc1 | -7.7 | 2.17 | 5.56* | 1.0
Cc1nn(Cc2ccc(Cl)cc2)c(C)c1NC(=O)CSc1nc2c(c(C(F)(F)F)n1)CCc1ccccc1-2 | 2.8 | -3.9* | -1.14 | 2.7
COC(=O)C(Cc1ccccc1)NC(=O)COc1ccc(C(C)(C)C)cc1 (stereo unspecified) | 2.2 | -6.09* | -0.629 | -0.8
O=C(CN1C(=O)c2ccccc2C1=O)Nc1cccc2cccnc12 | 3.9 | -10.8* | -0.0316 | 8.7
COc1ccc(C(=O)Nc2nnc(-c3ccccc3)o2)cc1OC | 4.2 | -0.664 | 2.42 | 7.2
CN1CCc2nc(NC(=O)c3cccc(OC(F)F)c3)sc2C1 | 4.2 | -0.319 | -0.764 | 64.7*
O=C(O)CCN1C(=O)/C(=C\c2ccc(-c3nc4ccccc4s3)o2)SC1=S | 5.2 | 0.736 | -0.0596 | 25.4
Cc1cccn2c(N)c(-c3ccccc3)nc12 | 1.2 | 0.0287 | 0 | 108.1*[fluorescence artefact?]
O=C(Nc1ccccc1)c1ccc(-c2ccc(Br)cc2)o1 | 2.6 | -5.3* | -0.393 | 20.6
CCOC(=O)c1c(C)n(C)c2cc(Br)c(C)cc12 | 5.6 | 0.43 | -0.00418 | 14.3
Cc1ccccc1N(CC(=O)NCCSC1CCCCC1)S(=O)(=O)c1ccccc1 | -6.2 | -6.02* | 0.048 | 5.0
Cc1sc(NC(=O)c2cccs2)nc1-c1ccccc1 | 5.1 | -0.17 | -0.0695 | 9.5
COc1cccc(-c2nc(CS(=O)(=O)CC(=O)NCCCN3CCc4ccccc4C3)c(C)o2)c1 | 0.8 | -5.75* | 0.00805 | 12.1
COC(=O)C(C)N(C(=O)c1ccc(Cl)cc1)c1c(C)cccc1C (stereo unspecified) | -3.5 | -6.58* | 0.842 | 3.1
CCC(C)[C@H](NC(=O)OC(C)(C)C)C(=O)N/N=C/c1cccc2nccnc12 (stereo partly specified) | 4.2 | 2.1 | 2 | 4.5
Cc1c(C2Nc3ccccc3NC3=C2C(=O)CC(C)(C)C3)cnn1C (stereo unspecified) | 0.8 | 0.223 | 2.27 | 12.5
CCCC(=O)Nc1nn(CCC)c2nc3ccccc3cc12 | -0.6 | -0.887 | 2.1* | 3.7
Nc1ccc(S(=O)(=O)c2ccc(Cl)cc2)cc1 | 0.6 | 0.102 | -3.09* | 8.3
O=C(COc1ccc(Cl)cc1)NCCSCc1cccc(Cl)c1 | -8.3 | -4.31* | -0.00277 | 11.1
O=C(Cc1ccc(Nc2nc3ccc(Br)cc3[nH]2)cc1)NCCc1cccs1 | 5.2 | -3.16* | -0.649 | 16.7
SMILES | EphB4 antag | Cav3 T inh | DAT uptake mod | HIV Rev-RRE inh
O=C1CCCC2=C1C(c1ccsc1)CC(=O)N2c1nnc(SCc2ccccc2)s1 (stereo unspecified) | 3.9 | -5.48* | 0.0989 | 9.1
Fc1ccc(Br)cc1C1C=C(c2ccc(Br)s2)Nc2ncnn21 (stereo unspecified) | . | -2.85* | 0.0431 | .
CNc1oc(-c2ccc(Cl)cc2)nc1P(=O)(c1ccccc1)c1ccccc1 | -2.1 | -0.796 | 1.1 | 3.4
Cc1nn(CC#N)c(=O)n1-c1ccccc1 | 3.4 | -0.824 | -1.02 | 10.4
CCC(CC)C(=O)Nc1cccc(C(=O)c2ccccc2)c1 | -2.8 | -1.18 | 1.11 | 7.1
COc1cc(C2c3c(oc4c(C)cc(C)cc4c3=O)C(=O)N2Cc2cccnc2)ccc1O (stereo unspecified) | 1.0 | 2.01 | 0.161 | 5.8
Cc1cccc(CN(C)CCc2ccccn2)c1 | -4.8 | 0.448 | 0.944 | 5.2
COc1ccccc1CNC(=O)CCS(=O)(=O)c1cccc2nonc12 | 5.7 | 0.47 | -0.00496 | 3.9
CCCCC(=O)Nc1nc(C)c(C(C)=O)s1 | -6.3 | -2.06 | -0.616 | 1.7
O=C(COC(=O)C1CCN(S(=O)(=O)c2cccs2)CC1)c1cc2ccccc2o1 | -6.4 | -1.22 | 1.02 | 22.3
Cn1c(C(=O)Nc2ccc3c(c2)OCCO3)cc2sccc21 | 8.7 | -1.17 | 2.24* | 7.1
Cc1cc(C)c(S(=O)(=O)c2ccccc2)c(N(C)C)n1 | -10.7 | -0.0958 | 0.284 | 3.5
FC(F)(F)c1cc(C(F)(F)F)c2ccc(N3CCN(c4ncccn4)CC3)nc2n1 | -1.3 | 0.0366 | 1.76 | 2.9
Cc1nc2ccccc2n2c(O)c(CC(=O)O)cc12 | . | -6.29* | -0.356 | .
C(=N\c1nc2ccccc2[nH]1)/c1cccs1 | . | 3.06* | -0.314 | .
CCC1Oc2ccc(C)cc2N(CC(=O)NCC2COc3ccccc3O2)C1=O (stereo unspecified) | -1.2 | -5.17* | 0.969 | 8.9
COC(=O)c1ccccc1NC(=O)CSCC(=O)Nc1ccc(F)cc1 | -6.9 | -0.00451 | -0.535 | -3.3
CCCn1nc(NC(=O)c2ccncc2)c2cc3ccccc3nc21 | -1.9 | . | 0.665 | 7.8
CCOC(=O)N1CCC(n2c(SCC(=O)OCc3ccccc3)nc3ccsc3c2=O)CC1 | -1.2 | -3.96* | 0.535 | -0.9
C/C(=N\NC(=O)c1ccc(Cl)c(Cl)c1)c1cccc(NC(=O)C(C)C)c1 | -1.7 | -7.1* | 0.636 | 5.5
FC(F)(F)c1cc(-c2ccc(Cl)cc2)nc(NCc2cccnc2)n1 | 4.5 | 0.707 | -0.0648 | 7.1
Cc1c(NC(=O)C(Sc2ccccc2)c2ccccc2)cccc1[N+](=O)[O-] (stereo unspecified) | -3.2 | . | . | 10.4
COC(=O)CNC(=O)CN1C(=O)N(c2cccc(Cl)c2)C(N(O)C(=O)Nc2cccc(Cl)c2)C1(C)C (stereo unspecified) | -8.8 | -4.69* | -0.388 | 6.2
CCOC(=O)C1=C(O)/C(=C\c2ccc(CNC(=O)C(=O)Nc3ccccc3)o2)N=C1C | 3.2 | -0.954 | -0.912 | 10.6
COc1cc(/C=C2/N=C(c3ccccc3)OC2=O)c(F)cc1OCc1ccccc1 | . | -1.28 | 0.162 | .
Cc1c(C(=O)OCC(C)(C)CN(C)C)oc2ccccc12 | . | 0.285 | 0.257 | .
CCC1=C(OC(=O)N(CC)CC)N2C(=O)OC(=NCc3ccccc3)[C@]2(C)[C@H]2C1=CC[C@H]1C(=O)N(c3ccccc3)C(=O)[C@H]12 | . | -0.537 | 1.85* | .
N#C/C(=C(/O)COC(=O)CCc1ccc(S(=O)(=O)N2CCOCC2)cc1)c1nc2ccccc2[nH]1 | -0.8 | 0.568 | -0.613 | 45.2*
O=C(COc1ccc2ccccc2c1)NCCNC(=O)COc1ccc2ccccc2c1 | -3.6 | -0.584 | 0.0358 | 3.1

Screening data: PubChem, several laboratories
